Test results as given in ChEMBL document CHEMBL1140385, “Synthesis and antibacterial activity of 3-substituted-6-(3-ethyl-4-methylanilino)uracils” (J Med Chem, 2005).
Values after ≈ are worked out from the molar mass of the structure shown.

Experiments:
[1] = tested on: Staphylococcus aureus; assay: In vitro minimum inhibitory concentration against Methicillin-resistant Staphylococcus aureus upon incubation at 37 degree C for 16 to 24 hr by dissolving in DMSO (1%); format: functional
Summary of the method: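 Broth microdilution (modified NCCLS M7-A4). Staphylococci grown to log phase in Luria broth, seeded at (3-7) × 10⁵ CFU/mL. Compounds 2-fold diluted from DMSO stocks, 20 to 1.25 µg/mL, final 1% DMSO, in duplicate. Incubated 37 °C, 16-24 h, with shaking. OD600 read.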

[2] = tested on: Enterococcus faecium; assay: In vitro minimum inhibitory concentration against Enterococcus fecium upon incubation at 37 degree C for 16 to 24 hr by dissolving in DMSO (1%); format: functional
Summary of the method: (§1)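 Broth microdilution (modified NCCLS M7-A4). Enterococci grown to log phase in brain-heart infusion broth, seeded at (3-7) × 10⁵ CFU/mL. Compounds 2-fold diluted from DMSO stocks, 20 to 1.25 µg/mL, final 1% DMSO, in duplicate. Incubated 37 °C, 16-24 h, with shaking. OD600 read.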

[3] = tested on: Enterococcus faecium; assay: In vitro minimum inhibitory concentration against Vancomycin resistant Enterococci faecium upon incubation at 37 degree C for 16 to 24 hr by dissolving in DMSO (1%); format: functional; summary of the method: as §1
[4] = tested on: Staphylococcus aureus; assay: Serum effect on MIC against Staphylococcus aureus (Smith) as ratio of MIC value in presence and absence of 50% fetal calf serum; format: functional
Summary of the method: (§2)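 Broth microdilution MIC was repeated with 50% fetal calf serum added to the growth medium (LB for S. aureus, brain-heart infusion broth for E. faecalis). The inoculum was (3-7) × 10^5 CFU/mL in 1% DMSO, incubated at 37 °C for 16-24 h, and read by OD600. The serum effect is the MIC with serum relative to the MIC without serum.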

[5] = tested on: Staphylococcus aureus; assay: In vitro minimum inhibitory concentration against Staphylococcus aureus upon incubation at 37 degree C for 16 to 24 hr by dissolving in DMSO (1%); format: functional
[6] = tested on: Enterococcus faecalis; assay: In vitro minimum inhibitory concentration against Enterococcus faecalis upon incubation at 37 degree C for 16 to 24 hr by dissolving in DMSO (1%); format: functional
Summary of the method: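 Log-phase E. faecalis was grown in brain-heart infusion broth and seeded at (3-7) × 10^5 CFU/mL. Duplicate 2-fold dilutions ran from 20 to 1.25 µg/mL, final 1% DMSO. After 16-24 h at 37 °C with shaking, OD600 was read.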

[7] = tested on: Staphylococcus aureus; assay: Effect on survival of staphylococcus aureus (Smith) ip-infected mice at a concentration 10 mg/kg; format: functional
Summary of the method: (§3)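 Male pathogen-free Swiss-Webster mice (20-24 g), groups of five, infected ip with ca. 10⁸ CFU log-phase S. aureus Smith (grown 37 °C in LB, washed, in 0.5 mL LB). Single ip dose 15 min post-infection, in 10% DMSO/peanut oil or PBS. Survivors counted at 72 h post-infection.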

[8] = target: DNA polymerase III PolC-type (Bacillus subtilis (strain 168), UniProt P13267); assay: Inhibitory concentration against Bacillus subtilis DNA polymerase IIIC using [3H]dTMP 250 pM (30 degree C for 10 min)
Summary of the method: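 Homogeneous recombinant B. subtilis pol IIIC, 0.025-0.06 units, acted on activated calf thymus DNA with Mg2+, DTT, glycerol, dATP, dCTP, dTTP and [3H]dTTP, without dGTP. Compounds were serially diluted from DMSO. Reactions ran 10 min at 30 °C, were stopped with TCA-pyrophosphate, and the filter-collected precipitate was scintillation counted. Apparent Ki was read directly from this truncated assay; average standard deviation ±44%.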

[9] = Maximum time taken to reach Cmax was determined in mouse after peroral administration at 200 mg/kg; format: ADME, organism-based; set-up: dose 200 mg/kg, route oral; settings: in vivo, po
Summary of the method: (§4)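 A single 200 mg/kg gavage dose in KOH-neutralized PBS was given to male Swiss-Webster mice. Blood was taken by cardiac puncture under halothane before dosing and at 15, 30, 60, 120 and 180 min. Heparinized plasma was deproteinized with equal-volume MeCN and quantified by C18 HPLC (282 nm) against a standard curve from compound-spiked plasma.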

[10] = Maximum plasma concentration in mouse after peroral administration at 200 mg/kg; format: ADME, organism-based; set-up: dose 200 mg/kg, route oral; settings: po; summary of the method: as §4
[11] = Area under the plasma concentration curve determined in mouse after subcutaneous administration at 400 mg/kg; format: ADME, organism-based; set-up: dose 400 mg/kg, route subcutaneous; settings: in vivo, sc
Summary of the method: (§5)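 Male Swiss-Webster mice got single sc doses of 20 or 60 mg/kg in 30% aqueous HP-β-cyclodextrin, or 20, 200 or 400 mg/kg in KOH-neutralized PBS. Groups of three were bled by cardiac puncture before dosing and at 5, 15, 30, 60, 120 and 180 min, plus 360 min at 400 mg/kg. Plasma drug was measured by C18 reverse-phase HPLC at 282 nm against a spiked-plasma standard curve.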

[12] = Area under the plasma concentration curve determined in mouse after peroral administration at 200 mg/kg; format: ADME, organism-based; set-up: dose 200 mg/kg, route oral; settings: in vivo, po; summary of the method: as §4
[13] = Half life in mouse after peroral administration at 200 mg/kg; format: ADME, organism-based; set-up: dose 200 mg/kg, route oral; settings: in vivo, po; summary of the method: as §4
[14] = tested on: Enterococcus faecalis; assay: Serum effect on MIC of compound was measured against Enterococcus faecalis as ratio of MIC value in presence and absence of 50% fetal calf serum; format: functional; summary of the method: as §2
[15] = Area under the plasma concentration curve determined in mouse after intravenous administration at 20 mg/kg; format: ADME, organism-based; set-up: dose 20 mg/kg, route intravenous; settings: in vivo
Summary of the method: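 Male Swiss-Webster mice (20-24 g) got a 20 mg/kg tail-vein iv bolus, either in 30% aqueous HP-β-cyclodextrin or in PBS neutralized with KOH. Groups of three were bled by cardiac puncture under halothane before dosing and at 2, 5, 15, 30, 60 and 120 min. Heparinized plasma was MeCN-treated and run on C18 HPLC at 282 nm against a spiked-plasma standard curve.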

[16] = Area under the plasma concentration curve determined in mouse after subcutaneous administration at 20 mg/kg; format: ADME, organism-based; set-up: dose 20 mg/kg, route subcutaneous; settings: in vivo, sc; summary of the method: as §5
[17] = tested on: Staphylococcus aureus; assay: Effect on survival of staphylococcus aureus (Smith) ip-infected mice at a concentration 20 mg/kg; format: functional; summary of the method: as §3
[18] = Area under the plasma concentration curve determined in mouse after subcutaneous administration at 200 mg/kg; format: ADME, organism-based; set-up: dose 200 mg/kg, route subcutaneous; settings: in vivo, sc; summary of the method: as §5
[19] = tested on: Staphylococcus aureus; assay: In vitro minimum inhibitory concentration against Staphylococcus aureus (Smith) upon incubation at 37 degree C for 16 to 24 hr by dissolving in DMSO (1%); format: functional
[20] = tested on: Bacillus subtilis; assay: In vitro minimum inhibitory concentration against Bacillus subtilis upon incubation at 37 degree C for 16 to 24 h; format: functional

Sequence of DNA polymerase III PolC-type (P13267 whole entry, the tested form may be a part): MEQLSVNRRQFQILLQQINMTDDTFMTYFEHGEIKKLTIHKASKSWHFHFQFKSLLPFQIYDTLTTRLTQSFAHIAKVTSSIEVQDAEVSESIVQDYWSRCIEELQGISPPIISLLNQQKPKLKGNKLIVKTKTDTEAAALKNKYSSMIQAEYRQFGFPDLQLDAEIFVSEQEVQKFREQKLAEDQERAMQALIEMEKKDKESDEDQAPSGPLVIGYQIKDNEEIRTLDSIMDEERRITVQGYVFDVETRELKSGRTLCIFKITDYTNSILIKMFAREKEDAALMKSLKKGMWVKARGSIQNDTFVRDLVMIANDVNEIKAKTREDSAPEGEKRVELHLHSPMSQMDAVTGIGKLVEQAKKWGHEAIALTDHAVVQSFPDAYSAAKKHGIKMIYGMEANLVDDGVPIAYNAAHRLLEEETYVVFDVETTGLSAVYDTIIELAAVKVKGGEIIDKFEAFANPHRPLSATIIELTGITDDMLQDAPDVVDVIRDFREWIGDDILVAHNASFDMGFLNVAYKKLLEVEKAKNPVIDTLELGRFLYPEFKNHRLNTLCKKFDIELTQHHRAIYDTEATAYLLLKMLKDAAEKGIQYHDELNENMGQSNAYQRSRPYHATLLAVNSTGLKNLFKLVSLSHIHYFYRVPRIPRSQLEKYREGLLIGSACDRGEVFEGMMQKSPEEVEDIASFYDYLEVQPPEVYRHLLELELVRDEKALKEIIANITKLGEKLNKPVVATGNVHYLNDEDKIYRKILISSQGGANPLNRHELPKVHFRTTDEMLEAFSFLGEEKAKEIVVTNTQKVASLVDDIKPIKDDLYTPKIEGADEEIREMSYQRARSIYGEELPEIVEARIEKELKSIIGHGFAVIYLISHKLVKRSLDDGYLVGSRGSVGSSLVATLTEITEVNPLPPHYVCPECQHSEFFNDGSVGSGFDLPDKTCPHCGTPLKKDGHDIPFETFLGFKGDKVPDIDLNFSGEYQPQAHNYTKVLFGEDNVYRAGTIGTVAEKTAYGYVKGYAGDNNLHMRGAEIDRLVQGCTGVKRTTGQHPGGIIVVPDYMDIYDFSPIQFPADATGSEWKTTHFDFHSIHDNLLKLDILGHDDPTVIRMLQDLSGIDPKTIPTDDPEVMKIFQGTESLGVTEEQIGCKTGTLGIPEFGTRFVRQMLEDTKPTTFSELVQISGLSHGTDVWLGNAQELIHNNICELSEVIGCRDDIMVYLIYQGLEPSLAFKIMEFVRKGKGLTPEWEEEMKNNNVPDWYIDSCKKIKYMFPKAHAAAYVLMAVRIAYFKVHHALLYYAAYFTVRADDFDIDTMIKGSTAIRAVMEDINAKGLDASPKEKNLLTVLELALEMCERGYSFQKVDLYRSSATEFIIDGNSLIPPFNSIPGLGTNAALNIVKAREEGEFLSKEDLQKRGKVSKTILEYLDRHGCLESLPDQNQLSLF

Row | Compound | MIC [1] [µg/mL] | MIC [2] [µg/mL] | MIC [3] [µg/mL] | MIC+/MIC- [4] | MIC [5] [µg/mL] | MIC [6] [µg/mL] | Activity [7] | Ki [8] [nM] | Tmax [9] [h] | Cmax [10] [ng/mL] | AUC [11] [ng·h/mL] | AUC [12] [ng·h/mL] | half-life [13] [h] | MIC+/MIC- [14] | AUC [15] [ng·h/mL] | AUC [16] [ng·h/mL] | Activity [17] | AUC [18] [ng·h/mL] | MIC [19] [µg/mL] | MIC [20] [µg/mL]
1 | CCc1cc(Nc2cc(=O)n(CCOCCOC)c(=O)[nH]2)ccc1C | 5 (≈ 14.4 µM) | 5 (≈ 14.4 µM) | 5 (≈ 14.4 µM) | 5.5 | 5 (≈ 14.4 µM) | 5 (≈ 14.4 µM) | 2 | – | – | – | – | – | – | – | – | – | – | – | – | –
2 | CCc1cc(Nc2cc(=O)n(CCCCN3CCOCC3)c(=O)[nH]2)ccc1C.Cl | 10 | 10 | 5 | 1.7 | 10 | 5 | 4 | 52 | 1 | 7300 | 50700 | 15400 | 1.85 | 2 | 3900 | 6770 | 5 | 26900 | – | –
3 | CCc1cc(Nc2cc(=O)n(CCN3CCOCC3)c(=O)[nH]2)ccc1C | 5 (≈ 13.9 µM) | – | 5 (≈ 13.9 µM) | 5.5 | 10 (≈ 27.9 µM) | 5 (≈ 13.9 µM) | – | – | – | – | – | – | – | 2.7 | – | – | – | – | – | –
4 | CCc1cc(Nc2cc(=O)n(CCOCCO)c(=O)[nH]2)ccc1C | 10 (≈ 30 µM) | 5 (≈ 15 µM) | 2.5 (≈ 7.5 µM) | 7.5 | – | 5 (≈ 15 µM) | 4 | – | – | – | – | – | – | – | – | – | – | – | 5 (≈ 15 µM) | –
5 | CCc1cc(Nc2cc(=O)n(CCCCCCCCCO)c(=O)[nH]2)ccc1C | 20 (≈ 51.6 µM) | 2.5 (≈ 6.45 µM) | 2.5 (≈ 6.45 µM) | >32 | 20 (≈ 51.6 µM) | 2.5 (≈ 6.45 µM) | – | 87 | – | – | – | – | – | – | – | – | – | – | 2.5 (≈ 6.45 µM) | < 1.25
6 | CN[C@H](CC(C)C)C(=O)N[C@H]1C(=O)N[C@@H](CC(N)=O)C(=O)N[C@H]2C(=O)N[C@H]3C(=O)N[C@H](C(=O)N[C@H](C(=O)O)c4cc(O)cc(O)c4-c4cc3ccc4O)[C@H](O)c3ccc(c(Cl)c3)Oc3cc2cc(c3O[C@@H]2O[C@H](CO)[C@@H](O)[C@H](O)[C@H]2O[C@H]2C[C@](C)(N)[C@H](O)[C@H](C)O2)Oc2ccc(cc2Cl)[C@H]1O [VANCOMYCIN] | 0.625 (≈ 0.431 µM) | 1.25 (≈ 0.863 µM) | > 20 | – | – | 0.625 (≈ 0.431 µM) | 5 | – | – | – | – | – | – | – | – | – | 5 | – | – | –
